ChEMBL document CHEMBL1145854, “Characteristics of selenazolidine prodrugs of selenocysteine: toxicity and glutathione peroxidase induction in V79 cells” (J Med Chem, 2003)

Assays:
Details in all cases: Cricetulus griseus
V79 [1] = test: Cytotoxicity activity against V79 cells; type: functional, cell-based
Summary of the method: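 V79 cells kept in D-MEM with 10% Fetal Clone I serum at 37 °C, 5% CO2, then seeded in 96-well plates and allowed to adhere overnight. Exposed 2 days to compound (0–3000 µM, pH 7–7.5, in complete medium). Viability read by MTS (2 h, 490 nm), expressed as percent of untreated control. IC50 taken by regression of viability vs concentration.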

V79 [2] = test: Glutathione peroxidase activity in V79 cells at 100 uM expressed as fold induction of GPx activity to control value; type: cell-based
Summary of the method: (§1)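 V79 cells (5.0×10^5 per flask) adhered overnight, then exposed 48 h to compound in complete medium (pH 7–7.5), followed by 24 h in fresh medium. Cells were sonicated in Tris-HCl (50 mM, pH 7.5, EDTA, 2-mercaptoethanol) and centrifuged. Supernatant GPx was read as NADPH loss at 340 nm over 3 min with tert-butyl hydroperoxide, normalised to Bradford protein (N = 9), and given as fold over untreated control.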

V79 [3] = test: Glutathione peroxidase activity in V79 cells at 20 uM expressed as fold induction of GPx activity to control value; type: cell-based; summary of the method: as §1

In the case of `O=[Se](=O)(O)O` [SODIUM SELENATE], the IC50 (V79 [1]) is reported as 292 µM and the Fold induction (V79 [2]) is reported as 1.9.

In the case of `N#C[Se]Cc1ccc(C[Se]C#N)cc1`, the Fold induction (V79 [3]) is reported as 1.5 and the IC50 (V79 [1]) is reported as 12 µM.

Work on `O=[Se](O)O` [SODIUM SELENITE] yielded an IC50 (V79 [1]) of 17 µM.

Compound `O=C1N[C@H](C(=O)O)C[Se]1` has an IC50 (V79 [1]) of 451 µM and a Fold induction (V79 [2]) of 4.6.

For `C[Se]C[C@H](N)C(=O)O` [METHYLSELENOCYSTEINE], the IC50 (V79 [1]) was 472 µM and the Fold induction (V79 [2]) was 1.5.

In the case of `CC1N[C@H](C(=O)O)C[Se]1` (some centres undefined), the IC50 (V79 [1]) is reported as 79 µM and the Fold induction (V79 [2]) is reported as 2.1.

`CC1N[C@@H](C(=O)O)C[Se]1` (some centres undefined) was tested, and the IC50 (V79 [1]) was 160 µM and the Fold induction (V79 [2]) was 1.3.

Compound `C[Se]CC[C@H](N)C(=O)O` [SELENOMETHIONINE] has an IC50 (V79 [1]) of 267 µM and a Fold induction (V79 [2]) of 1.8.

`O=C1N[C@@H](C(=O)O)C[Se]1` showed an IC50 (V79 [1]) greater than 3000 µM and a Fold induction (V79 [2]) of 1.4.

`O=C(O)[C@@H]1C[Se]CN1` gave an IC50 (V79 [1]) of 317 µM and a Fold induction (V79 [2]) of 5.9.
